# In ChEMBL document CHEMBL1275586, “Phenotypic susceptibility to bevirimat in isolates from HIV-1-infected patients without prior exposure to bevirimat” (Antimicrob Agents Chemother, 2010):
# pEC50: −log10 of the molar value.
# Columns and labels:
# [1] = test system: Human immunodeficiency virus 1; test: Antiviral activity against Human immunodeficiency virus 1 isolate 38 harboring Gag-SP1 V370A, N372S/G, S373P/T/Q/K, A374A/G/T/S, T375A and I376M mutant gene infected in human MT-2 cells by XTT assay relative to wild-type; assay type: functional, MT2
# How it was run: (§1)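 Patient Gag-protease (SfoI-XmaI) fragments were ligated into the pXXLAI backbone, with colonies pooled to keep quasispecies. Virus came from 293T transfection, harvested at 2 days. MT-2 infection at 37°C used an input giving XTT signal-to-noise of 2.5–4.0 (≈MOI 0.001). Cells at ≈17,000/well with drug dilutions, 5 days, 37°C; XTT 1 h, A450–650. EC50 from % cell death; fold change vs wild-type LAI.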
# [2] = test system: Human immunodeficiency virus 1; test: Antiviral activity against Human immunodeficiency virus 1 isolate 36 harboring Gag-SP1 […], A374N and T375A mutant gene infected in human MT-2 cells by XTT assay relative to wild-type; assay type: functional, MT2; how it was run: as §1
# [3] = test system: Human immunodeficiency virus 1; test: Antiviral activity against Human immunodeficiency virus 1 LAI Gag-[…] V362I mutant infected in human MT-2 cells by XTT-assay relative to wild-type; assay type: functional, MT2
# How it was run: (§2)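 Site-directed mutants were made by two-round overlap PCR into the pXXLAI (HIV-1 LAI) backbone from an individual clone, then transfected into 293T cells, with supernatant harvested at 2 days. MT-2 cells were infected at an input giving an XTT signal-to-noise of 2.5–4.0, plated at ≈17,000 cells/well with drug dilutions, and read by XTT after 5 days. EC50 from % cell death; fold change vs wild-type LAI.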
# [4] = test system: Human immunodeficiency virus 1; test: Antiviral activity against antiretroviral-pretreated PI-resistant Human immunodeficiency virus 1 isolate 5 harboring Gag-SP1 Q369H and T375N mutant gene infected in human MT-2 cells by XTT assay relative to wild-type; assay type: functional, MT2
# How it was run: (§3)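 Patient-derived Gag fragments were pooled as bacterial colonies to keep quasispecies diversity and ligated into the pXXLAI (HIV-1 LAI) backbone. Virus was made by transfecting 293T cells and harvesting supernatant 2 days later. MT-2 cells were infected at 37°C with an inoculum titrated to give an XTT signal-to-noise of 2.5–4.0. Cells were plated into drug dilutions, incubated 5 days at 37°C, and read by XTT absorbance (450−650 nm). EC50 was taken from percent cell death and expressed as fold change versus wild-type LAI.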
# [5] = test system: Human immunodeficiency virus 1; test: Antiviral activity against antiretroviral-pretreated PI-resistant Human immunodeficiency virus 1 isolate 7 infected in human MT-2 cells by XTT assay relative to wild-type; assay type: functional, MT2; how it was run: as §3
# [6] = test system: Human immunodeficiency virus 1; test: Antiviral activity against Human immunodeficiency virus 1 isolate 35 harboring Gag-capsid G357S mutant gene and Gag-SP1 V370A, T371Q, N372S, T375N and I376M mutant gene infected in human MT-2 cells by XTT assay relative to wild-type; assay type: functional, MT2; how it was run: as §1
# [7] = test system: Human immunodeficiency virus 1; test: Antiviral activity against Human immunodeficiency virus 1 isolate 34 harboring Gag-capsid G357S mutant gene and Gag-SP1 V370A, N372T, S373P and T375A mutant gene infected in human MT-2 cells by XTT assay relative to wild-type; assay type: functional, MT2; how it was run: as §1
# [8] = test system: Human immunodeficiency virus 1; test: Antiviral activity against antiretroviral-pretreated PI-resistant Human immunodeficiency virus 1 isolate 10 harboring deletion at T371 of Gag-SP-1 and Gag-Sp-1 V370I, S373P and I376V mutant gene infected in human MT-2 cells by XTT assay relative to wild-type; assay type: functional, MT2; how it was run: as §3
# [9] = test system: Human immunodeficiency virus 1; test: Antiviral activity against antiretroviral-pretreated PI-resistant Human immunodeficiency virus 1 isolate 27 harboring infected in human MT-2 cells by XTT assay relative to wild-type
# [10] = test system: Human immunodeficiency virus 1; test: Antiviral activity against Human immunodeficiency virus 1 isolate 6 harboring Gag-SP-1 S373 and A374 mutant infected in human MT-2 cells by XTT-assay relative to wild-type; assay type: functional, MT2; how it was run: as §1
# [11] = test system: Human immunodeficiency virus 1; test: Antiviral activity against Human immunodeficiency virus 1 isolate 39 harboring Gag-capsid G357S and V362I mutant gene and Gag-SP-1 T375A mutant gene infected in human MT-2 cells by XTT assay relative to wild-type; assay type: functional, MT2; how it was run: as §1
# [12] = test system: Human immunodeficiency virus 1; test: Antiviral activity against Human immunodeficiency virus 1 isolates harboring Gag-SP-1 V370A mutant gene relative to wild-type; assay type: functional; how it was run: as §2
# [13] = test system: Human immunodeficiency virus 1; test: Antiviral activity against Human immunodeficiency virus 1 LAI infected in human MT-2 cells by XTT-assay; assay type: functional, organism-based; conditions: MT2
# How it was run: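 Recombinant virus produced by transfecting 7 μg viral plasmid (pXXLAI backbone; patient-derived SfoI-XmaI fragment for isolates) into 293T cells. Supernatant harvested 2 days later. 2.4 million MT-2 cells infected at 37°C with virus giving XTT signal-to-noise 2.5–4.0, then plated ≈17,000 cells/well with drug dilutions. After 5 days at 37°C, 5% CO2, 1.67 mg/ml XTT added for 1 h. A450–A650 read; EC50 from cell-death curves.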
# [14] = test system: Human immunodeficiency virus 1; test: Antiviral activity against Human immunodeficiency virus 1 isolate 31 harboring Gag-SP1 V370A, T371S, N372A/T, A374N/T and I376V mutant gene infected in human MT-2 cells by XTT assay relative to wild-type; assay type: functional, MT2; how it was run: as §1
# [15] = test system: Human immunodeficiency virus 1; test: Antiviral activity against antiretroviral-pretreated PI-resistant Human immunodeficiency virus 1 isolate 24 harboring Gag-capsid V362I mutant gene, Gag-SP-1 V370A, N372T and T375A mutant gene and deletion at T371 in Gag-SP-1 infected in human MT-2 cells by XTT assay relative to wild-type; assay type: functional, MT2; how it was run: as §3
# [16] = test system: Human immunodeficiency virus 1; test: Antiviral activity against Human immunodeficiency virus 1 isolate 2 harboring Gag-capsid A146P, S173A, V215L, E230D, N252S, L268M and A340G mutant gene and protease L10I, I15V, K20R, M36I, S37N, M46I, L63P, V82A, N83H, I84V, I85T and L90M mutant gene infected in human MT-2 cells by XTT-assay relative to wild-type; assay type: functional, MT2; how it was run: as §1
# [17] = test system: Human immunodeficiency virus 1; test: Antiviral activity against antiretroviral-pretreated PI-resistant Human immunodeficiency virus 1 isolate 4 harboring Gag-capsid G357S mutant gene and Gag-Sp-1 N372A, A374T and T375N mutant gene infected in human MT-2 cells by XTT assay relative to wild-type
# [18] = test system: Human immunodeficiency virus 1; test: Antiviral activity against antiretroviral-pretreated PI-resistant Human immunodeficiency virus 1 isolate 3 harboring Gag-capsid G357S mutant gene, Gag-Sp-1 V370A and N372H mutant gene and deletion at T371 in Gag-SP-1 infected in human MT-2 cells by XTT assay relative to wild-type; assay type: functional, MT2; how it was run: as §3
# [19] = test system: Human immunodeficiency virus 1; test: Antiviral activity against antiretroviral-pretreated PI-resistant Human immunodeficiency virus 1 isolate 26 harboring Gag-SP1 N372S, S373P and T375N mutant gene infected in human MT-2 cells by XTT assay relative to wild-type; assay type: functional, MT2; how it was run: as §3
# [20] = test system: Human immunodeficiency virus 1; test: Antiviral activity against antiretroviral-pretreated Human immunodeficiency virus 1 isolate 8 infected in human MT-2 cells by XTT assay relative to wild-type; assay type: functional, MT2; how it was run: as §3
# [21] = test system: Human immunodeficiency virus 1; test: Antiviral activity against Human immunodeficiency virus 1 isolates harboring deletion at T371 in Gag-SP-1 relative to wild-type; assay type: functional; how it was run: as §2
# [22] = test system: Human immunodeficiency virus 1; test: Antiviral activity against antiretroviral-pretreated PI-resistant Human immunodeficiency virus 1 isolate 25 harboring Gag-capsid G357S mutant gene and Gag-SP-1 […] mutant gene infected in human MT-2 cells by XTT assay relative to wild-type; assay type: functional, MT2; how it was run: as §3
# [23] = test system: Human immunodeficiency virus 1; test: Antiviral activity against Human immunodeficiency virus 1 isolate 7 harboring Gap-SP-1 V362I mutant infected in human MT-2 cells by XTT-assay relative to wild-type; assay type: functional, MT2; how it was run: as §1
compound,measurement,setting,value
C=C(C)[C@@H]1CC[C@]2(C(=O)O)CC[C@]3(C)[C@H](CC[C@@H]4[C@@]5(C)CC[C@H](OC(=O)CC(C)(C)C(=O)O)C(C)(C)[C@@H]5CC[C@]43C)[C@@H]12 [BEVIRIMAT],fold change (FC),[1],>100
same,fold change (FC),[2],1.8
same,fold change (FC),[3],>100
same,fold change (FC),[4],2.2
same,fold change (FC),[5],1
same,fold change (FC),[6],>100
same,fold change (FC),[7],>100
same,fold change (FC),[8],>100
same,fold change (FC),[9],36
same,fold change (FC),[10],>100
same,fold change (FC),[11],>100
same,fold change (FC),[12],>151.4
same,pEC50,[13],7.47
same,fold change (FC),[14],>100
same,fold change (FC),[15],>100
same,fold change (FC),[16],>100
same,fold change (FC),[17],>100
same,fold change (FC),[18],>100
same,fold change (FC),[19],1.3
same,fold change (FC),[20],1.2
same,fold change (FC),[21],52.2
same,fold change (FC),[22],11
same,fold change (FC),[23],>100
